High-throughput results as filed in PubChem.
An excerpt weighted towards active compounds, which were near 4.1% of everything screened.
KCNK3 block: human KCNK3 channel inhibition, primary screen | O14649 | B-score at 10 µM | hit rate 0.84% among 340,000 | CHO-KCNK3 thallium flux, FluxOR fluorescence; active compounds read low | AID 602410;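 active = B-score under library mean minus 4 SD, starting fluorescence ratio at most library mean plus 5 SD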;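 note: more negative B-score means stronger inhibition of thallium flux through KCNK3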
Target sequence (O14649 whole entry, looked up): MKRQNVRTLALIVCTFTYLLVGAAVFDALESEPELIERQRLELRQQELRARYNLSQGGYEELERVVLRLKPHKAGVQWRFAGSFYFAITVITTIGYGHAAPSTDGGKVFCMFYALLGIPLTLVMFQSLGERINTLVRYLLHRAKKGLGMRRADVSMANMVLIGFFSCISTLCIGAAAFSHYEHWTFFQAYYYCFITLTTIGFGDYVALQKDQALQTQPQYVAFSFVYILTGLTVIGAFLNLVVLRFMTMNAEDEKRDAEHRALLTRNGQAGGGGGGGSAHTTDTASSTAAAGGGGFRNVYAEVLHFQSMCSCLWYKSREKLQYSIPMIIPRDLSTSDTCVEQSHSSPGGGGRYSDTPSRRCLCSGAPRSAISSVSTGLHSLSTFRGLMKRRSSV
KCNK9 inh: inhibitors of human KCNK9 two-pore domain potassium channel | Q9NPC2 | hit rate 1.2% among 310,000 | HEK293 KCNK9, FluxOR thallium flux fluorescence; active compounds read low | B-score at 10 µM;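 active = ratio B-score over 3 SD below the library mean, with starting fluorescence within 5 SD of its mean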;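 note: negative B-score means less thallium flux so channel inhibition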
KCNQ1 act: potentiates or activates the human KCNQ1 potassium channel. hit rate 0.35% among 310,000. CHO-K1 KCNQ1, thallium flux FluxOR fluorescence; active compounds read high. P51787. B-score at 10 µM;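 active = fluorescence ratio B-score, a plate-corrected score, at least three library SD, with initial intensity B-score within 5 SD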
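Test system: CHO-K1 cells stably expressing KCNQ1 / Medium: assay buffer / Also added: depolarizing K+/Tl+ stimulus, K2SO4 and Tl2SO4 each 12.5 mM in 5x stock / Incubation: 90 min dye loading and 20 min compound exposure, both at room temperature / Signal: thallium influx via FluxOR fluorescence, kinetic imaging / Evaluation: B score of baseline-normalized fluorescence ratio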
KCNQ1 block: inhibitors of human KCNQ1 potassium channel | CHO-K1 KCNQ1, FluxOR thallium flux fluorescence; active compounds read high | hit rate 1.3% among 310,000 | B-score at 10 µM | P51787;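 active = compounds whose thallium flux B-score, printed positive for inhibition, exceeds three library SD while starting fluorescence stays within three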;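 note: channel opened by potassium depolarization with thallium stimulus after 20 min compound exposure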
Cl transport mod: modulators of human KCC2 chloride dependent transport. KCC2 cells, thallium flux FluoZin-2 fluorescence. B-score of Tl+ flux slope (higher = more flux/activation; lower = inhibition) at 10 µM. hit rate 2.2% among 190,000;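 active = thallium flux slope and its plate-corrected score both differing from the plate sample mean at a set confidence after two filtering rounds, in either direction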;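 note: slope of fluorescence scaled to starting intensity during 10 to 20 s after thallium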
hERG protect: hERG (human) protection from proarrhythmic block; CHO-hERG, FluxOR thallium flux, dofetilide IC70 present; AID 1511; activation (rescue from dofetilide block), less the hit threshold, % at 10 µM; hit rate 0.51% among 310,000; Q12809;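 active = activation above the mean of controls blocked by dofetilide plus 5 SD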;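 note: thallium influx through hERG after potassium depolarization seen as dye fluorescence rise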
Starred values were filed as active, the others as inactive; i = inactive; · = no result shown.

SMILES	KCNK3 block	KCNK9 inh	KCNQ1 act	KCNQ1 block	Cl transport mod	hERG protect
Cc1cc(C)n(/N=C/c2cc(Cl)cc(Cl)c2O)c(=O)c1	i	i	15*	i	-0.861	-1.1
Cc1cccc(N2CC(C(=O)OCC(=O)c3c(N)n(CC(C)C)c(=O)n(C)c3=O)CC2=O)c1C (centres undefined)	i	·	·	·	·	·
CN(Cc1ccccc1)C1CCN(Cc2ccccc2[N+](=O)[O-])CC1	i	i	i	i	·	9.8*
COCCN1CCN(C(=O)c2ccc3nc(Cc4ccccc4F)oc3c2)CC1	i	i	i	i	·	-7.5
Cc1ccccc1N=Nc1ccc(O)c2ncccc12	i	i	i	i	41.4*	-0.4
CCOC(=O)c1cc(CC)sc1NC(=O)CC1SC(N)=NC1=O (centres undefined)	i	i	i	i	-1.59	-13.1
Cc1ccc(N=c2ssnc2Cl)cc1	i	i	i	i	0.705	-13.8
CCN(c1ccccc1)S(=O)(=O)c1ccc(NC(=S)NC(=O)c2cccs2)cc1	i	i	i	i	16.4*	-1.9
CN(C)c1ccc(N=Nc2ccccc2C(=O)OCC(=O)Nc2ccccc2C(F)(F)F)cc1	i	i	i	6*	-0.262	-12.2
CCN(CC)C(=O)c1sc2nc(-c3cccs3)cc(-c3cccs3)c2c1N	i	-9.25*	i	7*	-2.51	-14.6
O=C(c1cc2nc(-c3ccc(Cl)cc3)cc(C(F)(F)F)n2n1)N1CCOCC1	i	i	i	i	0.317	46.3*
O=C(CCC(=O)c1ccc(Cl)cc1)OCC(=O)c1ccccc1	i	i	i	i	-4.17	8.9*
Cc1ccc2c(c1)N(S(=O)(=O)c1ccc(F)cc1)C(C(C)(C)C)CO2 (centres undefined)	i	i	i	7*	-0.276	-10.9
CN1CC=C2C(C#N)=C(N)C(C#N)(C#N)C(c3cccc(Cl)c3Cl)C2C1 (centres undefined)	i	i	i	6*	-1.4	-19.2
Cc1c(C(=O)NCCN2CCOCC2)oc2ccccc12	i	i	i	i	·	48.2*
CCN1C(=O)[C@H]2[C@@H](c3ccc(-c4ccc(F)cc4)c(OC)c3)N[C@@](CC(C)C)(C(=O)OC)[C@H]2C1=O	·	-11.8*	i	i	·	-14.0
CCN1C(=O)/C(=C\c2cn(-c3ccccc3)nc2-c2cccnc2)SC1=S	i	i	i	i	-0.0029	-9.8
Cc1csc2ncc(C(=O)N3CCc4ccccc43)c(=O)n12	i	i	i	i	-2.85*	-9.9
C/C(=N/NC(=O)c1cc2ccccc2cc1O)c1ccco1	i	i	35*	i	·	24.7*
COC(=O)c1c(NC(=O)CSc2nnc(-c3ccco3)n2Cc2ccccc2)sc(C)c1C	i	i	i	i	-0.716	-9.7
O=C(COC(=O)CC1CCS(=O)(=O)C1)Nc1ccc(F)cc1 (centres undefined)	i	·	·	·	·	·
CCSCCOC(=O)C1=C(C)N(C)C(=O)NC1c1cc(OC)ccc1OC (centres undefined)	i	i	i	i	4.25*	-9.7
COc1cccc(C(=O)NNC(=O)C(=O)Nc2ccc(OC)cc2OC)c1	i	i	19*	i	·	12.4*
CN(/N=C/c1cc(Br)cc(Br)c1O)c1cccc(C(F)(F)F)n1	i	-7.14*	i	i	·	-8.1
Cc1ccc(C(=O)Nc2ccccc2N2CCOCC2)cc1S(=O)(=O)N1CCOCC1	i	·	·	·	·	·
SMILES	KCNK3 block	KCNK9 inh	KCNQ1 act	KCNQ1 block	Cl transport mod	hERG protect
O=C(COC(=O)c1ccc([N+](=O)[O-])o1)NCCCc1ccccc1	i	·	·	·	·	·
C=C(C)COc1ccc(-c2nc(N)ncc2Oc2ccc(OC)cc2)c(O)c1	i	i	i	i	1.01	-13.1
COc1cccc(OC)c1OCc1cc(C2C3CCCC=C3C(C#N)=C(N)C2(C#N)C#N)c(C)cc1C (centres undefined)	i	i	i	7*	·	-4.5
CSCCC(NC(=O)c1cccc([N+](=O)[O-])c1)C(=O)OCC(=O)N1CCCC1=O (centres undefined)	i	i	i	i	·	-15.8
Cc1ccc(/C=C/C2=NN(Cc3ccccc3Cl)C(=O)CC2)cc1	i	i	i	11*	0.308	-6.4
Cc1ccc2oc(-c3cccc(NC(=O)c4cc(-n5cnnc5)ccc4Cl)c3)nc2c1	i	i	i	i	0.329	-9.6
COc1ccc(C(=O)NCCc2ccccc2)cc1OC	i	i	i	i	·	-3.5
Cc1coc2c1c(C)cc1oc(=O)c(Cc3ccccc3)c(C)c12	i	i	i	i	-0.166	-0.7
O=C(Nc1ccc(C(=O)O)cc1)Nc1cccc([N+](=O)[O-])c1	i	i	i	7*	-0.0491	-8.3
O=C(NC(=S)Nc1ccc(CN2CCOCC2)cc1)c1cccc(F)c1	i	i	i	i	·	-5.7
O=C(NC(=S)Nc1cccnc1)c1cccs1	i	i	i	i	4.49	-1.8
COc1cccc(C(=O)Nc2ccc3[nH]ncc3c2)c1	i	i	i	i	·	-3.4
C=CCNc1nnc(SCC(=O)N2CCC(C(N)=O)CC2)s1	i	i	9*	i	·	-4.2
CCN(CC)c1ccc(C(=C2C=CC(=[N+](CC)CC)C=C2)c2ccccc2)cc1	i	·	·	·	·	·
Cc1ccc(NC(=O)C2CCCN2C(=O)NC2CCCCC2)cc1C (centres undefined)	i	i	i	i	0.03	-14.9
Cc1ccc(N2CC(c3nc4ccccc4[nH]3)CC2=O)c(C)c1 (centres undefined)	i	i	i	i	0.895	-9.8
Cc1ccc(OCC(=O)NNC(=S)NC(=O)c2ccc(Br)o2)c(C)c1	i	i	69*	i	·	-9.3
O=c1nc2n(c3c1oc1ccccc13)Cc1ccccc1-2	·	i	i	i	-0.743	-5.2
COc1ccc2nc(/N=C/c3c(C)[nH]n(-c4ccc(C)cc4C)c3=O)sc2c1	i	i	28*	i	61.5*	56.3*
O=C(NC(=S)Nc1ccccc1)C1CCCCC1	i	i	i	i	·	-8.4
O=C(NC(=S)Nc1nc2c(ccc3ccccc32)s1)c1cccs1	i	i	9*	i	17.5*	0.2
O=C(O)COc1ccc(Oc2ccccc2)cc1	i	i	i	i	-1.8	-2.6
CC(Oc1ccc(Cl)cc1Cl)C(=O)Nc1ccc2oc(-c3ccncc3)nc2c1 (centres undefined)	-10.2*	i	i	i	0.0865	-15.1
